Results as given in ChEMBL document CHEMBL1127357, “Synthesis and biochemical evaluation of a series of aminoflavones as potential inhibitors of protein-tyrosine kinases p56lck, EGFr, and p60v-src” (J Med Chem, 1994).
pIC50: −log10 of the molar value.

Key:
[1] = target: Epidermal growth factor receptor (Homo sapiens, UniProt P00533); assay: Inhibition of in vitro activity of EGFr enzyme from A431 cells in presence of 5 uM ATP; format: cell-based, A-431
Procedure, shortened: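 EGFr from human A431 shed membrane vesicles, solubilised in 4% Triton X-100/10% glycerol; 10 μg vesicle protein. Buffer 20 mM HEPES pH 7.4, 15 mM MgCl2, 4 mM MnCl2, 0.02% BSA, 5 μM [32P]ATP, 25 μg Glu:Ala:Tyr (6:3:1) copolymer, 250 ng EGF. 10 min at room temperature; TCA/pyrophosphate quench, filter wash, scintillation counting; autophosphorylation controls included.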

[2] = target: Tyrosine-protein kinase Lck (Bos taurus); assay: In vitro inhibition of protein-tyrosine activity of p56lck enzyme in presence of 50 uM ATP

Chain of Epidermal growth factor receptor (P00533 whole entry): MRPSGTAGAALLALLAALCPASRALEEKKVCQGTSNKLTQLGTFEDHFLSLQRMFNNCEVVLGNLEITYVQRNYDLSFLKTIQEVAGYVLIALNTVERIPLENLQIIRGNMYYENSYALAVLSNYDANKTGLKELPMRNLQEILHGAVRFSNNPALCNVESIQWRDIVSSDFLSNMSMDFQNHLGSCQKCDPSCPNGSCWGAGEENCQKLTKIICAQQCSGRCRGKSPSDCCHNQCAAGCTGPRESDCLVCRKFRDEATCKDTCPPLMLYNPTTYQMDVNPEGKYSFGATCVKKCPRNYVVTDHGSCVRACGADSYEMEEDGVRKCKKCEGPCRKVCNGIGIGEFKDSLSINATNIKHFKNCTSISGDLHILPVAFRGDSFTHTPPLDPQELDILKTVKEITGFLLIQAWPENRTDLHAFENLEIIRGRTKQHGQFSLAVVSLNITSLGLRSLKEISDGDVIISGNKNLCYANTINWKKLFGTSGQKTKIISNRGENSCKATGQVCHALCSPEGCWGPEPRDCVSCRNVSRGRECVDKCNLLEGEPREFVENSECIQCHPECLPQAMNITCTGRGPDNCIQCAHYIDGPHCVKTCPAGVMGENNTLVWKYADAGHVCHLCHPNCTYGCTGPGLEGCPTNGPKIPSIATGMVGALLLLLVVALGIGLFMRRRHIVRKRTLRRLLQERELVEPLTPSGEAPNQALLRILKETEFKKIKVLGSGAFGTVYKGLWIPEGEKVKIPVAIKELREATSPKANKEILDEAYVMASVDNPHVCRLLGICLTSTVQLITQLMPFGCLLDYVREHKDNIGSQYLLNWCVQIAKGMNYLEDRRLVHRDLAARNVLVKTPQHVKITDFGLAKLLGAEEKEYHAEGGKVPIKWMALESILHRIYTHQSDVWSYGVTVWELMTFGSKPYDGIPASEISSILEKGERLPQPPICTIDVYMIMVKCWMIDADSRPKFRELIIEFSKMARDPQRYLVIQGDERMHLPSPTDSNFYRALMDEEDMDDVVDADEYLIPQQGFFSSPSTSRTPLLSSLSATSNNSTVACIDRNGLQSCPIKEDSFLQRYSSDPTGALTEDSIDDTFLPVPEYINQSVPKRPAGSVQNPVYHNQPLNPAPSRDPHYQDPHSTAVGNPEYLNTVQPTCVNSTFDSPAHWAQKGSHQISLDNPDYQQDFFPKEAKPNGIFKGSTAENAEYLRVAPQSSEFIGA

For COc1ccc(N)c2oc(-c3ccc(N)cc3)cc(=O)c12, the pIC50 [1] was < 4.00.
With Nc1ccc(-c2cc(=O)c3c(N)c(O)c(N)cc3o2)cc1 the pIC50 [1] was < 4.00 and the pIC50 [2] was 4.74.
In the case of Nc1cccc(-c2cc(=O)c3cc(N)ccc3o2)c1, the pIC50 [1] was < 4.00 and the pIC50 [2] was 3.70.
For O=c1cc(-c2ccc([N+](=O)[O-])cc2)oc2c([N+](=O)[O-])c(O)ccc12, the pIC50 [2] was 2.73.
For Nc1ccc(-c2cc(=O)c3cc(N)ccc3o2)cc1, the pIC50 [1] was 5.06 and the pIC50 [2] was 3.99.
For Nc1ccc(-c2cc(=O)c3cc(O)cc(N)c3o2)cc1, the pIC50 [1] was < 4.00 and the pIC50 [2] was 3.93.
Compound Nc1ccc(-c2cc(=O)c3cc(N)c(O)cc3o2)cc1 has a pIC50 [1] of 4.85 and a pIC50 [2] of 3.85.
For O=c1cc(-c2ccc([N+](=O)[O-])cc2)oc2c([N+](=O)[O-])cccc12, the pIC50 [2] was < 2.70.
COc1cc(N)c2oc(-c3ccc(N)cc3)cc(=O)c2c1 was tested, and the pIC50 [1] was < 4.00 and the pIC50 [2] was 3.42.
For O=c1cc(-c2ccc([N+](=O)[O-])cc2)oc2c([N+](=O)[O-])ccc(O)c12, the pIC50 [2] was < 2.70.
COc1ccc([N+](=O)[O-])c2oc(-c3ccc([N+](=O)[O-])cc3)cc(=O)c12 was tested, and the pIC50 [2] was < 2.70.
In the case of Nc1cccc(-c2cc(=O)c3cc(N)c(O)cc3o2)c1, the pIC50 [1] was < 4.00 and the pIC50 [2] was 3.30.
In the case of Nc1ccc(-c2cc(=O)c3c(O)c(N)ccc3o2)cc1, the pIC50 [1] was < 4.00 and the pIC50 [2] was 3.65.
In the case of O=c1cc(-c2ccc([N+](=O)[O-])cc2)oc2cc(O)c([N+](=O)[O-])cc12, the pIC50 [2] was < 2.70.
O=c1cc(-c2ccc([N+](=O)[O-])cc2)oc2ccc([N+](=O)[O-])c(O)c12 was tested, and the pIC50 [2] was < 2.70.
With Nc1ccc(-c2cc(=O)c3ccc(O)c(N)c3o2)cc1 the pIC50 [1] was < 4.00 and the pIC50 [2] was 3.48.
For Nc1ccc(-c2cc(=O)c3cccc(N)c3o2)cc1, the pIC50 [1] was < 4.00 and the pIC50 [2] was 3.91.
In the case of Nc1ccc(-c2cc(=O)c3cc(N)cc(N)c3o2)cc1, the pIC50 [1] was < 4.00 and the pIC50 [2] was 3.97.
O=c1cc(-c2ccc([N+](=O)[O-])cc2)oc2c([N+](=O)[O-])cc(O)cc12 was tested, and the pIC50 [2] was < 2.70.
O=c1cc(-c2ccc([N+](=O)[O-])cc2)oc2ccc([N+](=O)[O-])cc12 was tested, and the pIC50 [2] was < 2.70.
Nc1ccc(-c2cc(=O)c3c(O)ccc(N)c3o2)cc1 was tested, and the pIC50 [1] was < 4.00 and the pIC50 [2] was 3.49.
COc1cc([N+](=O)[O-])c2oc(-c3ccc([N+](=O)[O-])cc3)cc(=O)c2c1 was tested, and the pIC50 [2] was < 2.70.
For COc1cc(N)c2oc(-c3cccc(N)c3)cc(=O)c2c1, the pIC50 [1] was < 4.00.
Nc1ccc(-c2cc(=O)c3cc(N)c(O)c(N)c3o2)cc1 was tested, and the pIC50 [1] was < 4.00 and the pIC50 [2] was 3.12.
For Nc1cccc(-c2cc(=O)c3c(N)c(O)c(N)cc3o2)c1, the pIC50 [1] was 5.11 and the pIC50 [2] was 4.34.
